Measurements taken from ChEMBL document CHEMBL3621107, “Ring fusion strategy for synthesis and lead optimization of sulfur-substituted anthra[1,2-c][1,2,5]thiadiazole-6,11-dione derivatives as promising scaffold of antitumor agents” (Eur J Med Chem, 2015).

Assays:
HT-29 = assay: Cytotoxicity against human HT-29 cells assessed as cell growth at 10 uM after 48 hrs by SRB assay relative to control; assay type: functional; conditions: HT-29, 48 h, read-out: Activity
Procedure, shortened: (§1)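 First-stage NCI-60 screen by the NCI Developmental Therapeutics Program. Each compound was tested once at a single concentration of 10 μM against the 60-cell-line panel. Growth percentage was reported for each cell line.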

NCI-H226 = assay: Cytotoxicity against human NCI-H226 cells assessed as cell growth at 10 uM after 48 hrs by SRB assay relative to control; assay type: functional; conditions: NCI-H226, 48 h, read-out: Activity
Procedure, shortened: (§2)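 First-stage NCI DTP one-dose screen against the 60 human tumour cell line panel. Compounds were tested at a single 10 μM level, and results are given as growth percentage.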

OVCAR-3 = assay: Cytotoxicity against human OVCAR3 cells assessed as cell growth at 10 uM after 48 hrs by SRB assay relative to control; assay type: functional; conditions: OVCAR-3, 48 h, read-out: Activity; procedure, shortened: as §2
SF-295 = assay: Cytotoxicity against human SF295 cells assessed as cell growth at 10 uM after 48 hrs by SRB assay relative to control; assay type: functional; conditions: SF-295, 48 h, read-out: Activity; procedure, shortened: as §2
OVCAR-5 = assay: Cytotoxicity against human OVCAR5 cells assessed as cell growth at 10 uM after 48 hrs by SRB assay relative to control; assay type: functional; conditions: OVCAR-5, 48 h, read-out: Activity; procedure, shortened: as §2
SK-MEL-28 = assay: Cytotoxicity against human SK-MEL-28 cells assessed as cell growth at 10 uM after 48 hrs by SRB assay relative to control; assay type: functional; conditions: SK-MEL-28, 48 h, read-out: Activity; procedure, shortened: as §2
MDA-MB-231 = assay: Cytotoxicity against human MDA-MB-231 cells assessed as cell growth at 10 uM after 48 hrs by SRB assay relative to control; assay type: functional; conditions: MDA-MB-231, 48 h, read-out: Activity; procedure, shortened: as §2
786-0 = assay: Cytotoxicity against human 786-0 cells assessed as cell growth at 10 uM after 48 hrs by SRB assay relative to control; assay type: functional; conditions: 786-0, 48 h, read-out: Activity; procedure, shortened: as §1
SNB-19 = assay: Cytotoxicity against human SNB19 cells assessed as cell growth at 10 uM after 48 hrs by SRB assay relative to control; assay type: functional; conditions: SNB-19, 48 h, read-out: Activity
Procedure, shortened: (§3)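 NCI-60 one-dose screen run by NCI DTP: each cell line exposed to a single 10 µM dose, and percentage growth recorded against untreated growth.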

RXF 393 = assay: Cytotoxicity against human RXF393 cells assessed as cell growth at 10 uM after 48 hrs by SRB assay relative to control; assay type: functional; conditions: RXF 393, 48 h, read-out: Activity; procedure, shortened: as §2
SN12C = assay: Cytotoxicity against human SN12C cells assessed as cell growth at 10 uM after 48 hrs by SRB assay relative to control; assay type: functional; conditions: read-out: Activity; procedure, shortened: as §2
KM12 = assay: Cytotoxicity against human KM12 cells assessed as cell growth at 10 uM after 48 hrs by SRB assay relative to control; assay type: functional; conditions: KM12, 48 h, read-out: Activity; procedure, shortened: as §1
SK-MEL-2 = assay: Cytotoxicity against human SK-MEL-2 cells assessed as cell growth at 10 uM after 48 hrs by SRB assay relative to control; assay type: functional; conditions: SK-MEL-2, 48 h, read-out: Activity; procedure, shortened: as §2
MDA-MB-435 = assay: Cytotoxicity against human MDA-MB-435 cells assessed as cell growth at 10 uM after 48 hrs by SRB assay relative to control; assay type: functional; conditions: MDA-MB-435, 48 h, read-out: Activity; procedure, shortened: as §2
NCI/ADR-RES = assay: Cytotoxicity against human NCI/ADR-RES cells assessed as cell growth at 10 uM after 48 hrs by SRB assay relative to control; assay type: functional; conditions: read-out: Activity; procedure, shortened: as §2
A498 = assay: Cytotoxicity against human A498 cells assessed as cell growth at 10 uM after 48 hrs by SRB assay relative to control; assay type: functional; conditions: A498, 48 h, read-out: Activity; procedure, shortened: as §1
HCT-15 = assay: Cytotoxicity against human HCT15 cells assessed as cell growth at 10 uM after 48 hrs by SRB assay relative to control; assay type: functional; conditions: HCT-15, 48 h, read-out: Activity; procedure, shortened: as §1
M14 = assay: Cytotoxicity against human M14 cells assessed as cell growth at 10 uM after 48 hrs by SRB assay relative to control; assay type: functional; conditions: M14, 48 h, read-out: Activity; procedure, shortened: as §1
K562 = assay: Cytotoxicity against human K562 cells assessed as cell growth at 10 uM after 48 hrs by SRB assay relative to control; assay type: functional; conditions: K562, 48 h, read-out: Activity; procedure, shortened: as §1
ACHN = assay: Cytotoxicity against human ACHN cells assessed as cell growth at 10 uM after 48 hrs by SRB assay relative to control; assay type: functional; conditions: read-out: Activity; procedure, shortened: as §1
HOP-62 = assay: Cytotoxicity against human HOP62 cells assessed as cell growth at 10 uM after 48 hrs by SRB assay relative to control; assay type: functional; conditions: HOP-62, 48 h, read-out: Activity; procedure, shortened: as §1
OVCAR-8 = assay: Cytotoxicity against human OVCAR8 cells assessed as cell growth at 10 uM after 48 hrs by SRB assay relative to control; assay type: functional; conditions: OVCAR-8, 48 h, read-out: Activity; procedure, shortened: as §2
DU-145 = assay: Cytotoxicity against human DU145 cells after 72 hrs by MTT assay; assay type: functional, cell-based; conditions: DU-145, 72 h
Procedure, shortened: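 DU-145 cells grown in RPMI-1640 with 5% heat-inactivated fetal calf serum at 37 °C, 5% CO2. About 2×10^3 cells per well were seeded and incubated for 24 h. Compounds were dissolved in DMSO freshly and diluted into medium (vehicle 0.1% DMSO), then cells were exposed for 72 h. MTT was added for 3 h at 37 °C and absorbance read at 570 nm.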

SK-OV-3 = assay: Cytotoxicity against human SKOV3 cells assessed as cell growth at 10 uM after 48 hrs by SRB assay relative to control; assay type: functional; conditions: SK-OV-3, 48 h, read-out: Activity; procedure, shortened: as §2
U-251 = assay: Cytotoxicity against human U251 cells assessed as cell growth at 10 uM after 48 hrs by SRB assay relative to control; assay type: functional; conditions: U-251, 48 h, read-out: Activity; procedure, shortened: as §3
A549 = assay: Cytotoxicity against human A549 cells assessed as cell growth at 10 uM after 48 hrs by SRB assay relative to control; assay type: functional; conditions: A549, 48 h, read-out: Activity; procedure, shortened: as §1
RPMI-8226 = assay: Cytotoxicity against human RPMI8226 cells assessed as cell growth at 10 uM after 48 hrs by SRB assay relative to control; assay type: functional; conditions: RPMI-8226, 48 h, read-out: Activity; procedure, shortened: as §2
SF-268 = assay: Cytotoxicity against human SF268 cells assessed as cell growth at 10 uM after 48 hrs by SRB assay relative to control; assay type: functional; conditions: SF-268, 48 h, read-out: Activity; procedure, shortened: as §2
HL-60(TB) = assay: Cytotoxicity against human HL-60(TB) cells assessed as cell growth at 10 uM after 48 hrs by SRB assay relative to control; assay type: functional; conditions: HL-60, 48 h, read-out: Activity
Procedure, shortened: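 NCI Developmental Therapeutics Program 60-cell-line screen, first stage: a single dose of 10 μM against the panel, reported as percentage growth.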

PC-3 = assay: Cytotoxicity against human PC3 cells assessed as cell growth at 10 uM after 48 hrs by SRB assay relative to control; assay type: functional; conditions: PC-3, 48 h, read-out: Activity; procedure, shortened: as §2

| Structure (SMILES) | growth at 10 µM (NCI-H226) | growth at 10 µM (OVCAR-3) | growth at 10 µM (SF-295) | growth at 10 µM (SK-MEL-28) | growth at 10 µM (MDA-MB-231) | growth at 10 µM (786-0) | growth at 10 µM (SNB-19) | growth at 10 µM (RXF 393) | growth at 10 µM (SN12C) | growth at 10 µM (KM12) | growth at 10 µM (SK-MEL-2) | growth at 10 µM (MDA-MB-435) | growth at 10 µM (NCI/ADR-RES) | growth at 10 µM (A498) | growth at 10 µM (HCT-15) | growth at 10 µM (M14) | growth at 10 µM (K562) | growth at 10 µM (HOP-62) | growth at 10 µM (OVCAR-8) | IC50 (DU-145) | also measured |
| --- | --- | --- | --- | --- | --- | --- | --- | --- | --- | --- | --- | --- | --- | --- | --- | --- | --- | --- | --- | --- | --- |
| O=C1c2ccccc2C(=O)c2c1ccc1nsnc21 | 97.8% | -15.5% | 126% | 15.5% | -17.3% | -26% | 79% | 20.1% | -73.3% | 98.6% | -73.2% | -87.9% | -2.53% | 130% | 1.48% | 74.5% | 49.6% | -100% | -10.1% | 7.41 µM | growth at 10 µM (HT-29): 117%; growth at 10 µM (OVCAR-5): -20.1%; growth at 10 µM (ACHN): -94.3%; growth at 10 µM (SK-OV-3): 101%; growth at 10 µM (U-251): -89.3%; growth at 10 µM (A549): 104%; growth at 10 µM (RPMI-8226): -28%; growth at 10 µM (SF-268): 16.3%; growth at 10 µM (HL-60(TB)): -21.8% |
| O=C1c2ccccc2C(=O)c2c1cc(Sc1cc(Cl)ccc1Cl)c1nsnc21 | 112% | 99.4% | 78.9% | 123% | 82.4% | 67.5% | 84.4% | 91.5% | 96.7% | 101% | 101% | 106% | 83.1% | 87.7% | 92.8% | 99% | 47.8% | 63.2% | 85.1% | > 15 µM | growth at 10 µM (HT-29): 106%; growth at 10 µM (OVCAR-5): 109%; growth at 10 µM (ACHN): 88.5%; growth at 10 µM (PC-3): 80.6%; growth at 10 µM (SK-OV-3): 84.1%; growth at 10 µM (U-251): 63.6%; growth at 10 µM (A549): 103%; growth at 10 µM (RPMI-8226): 77.2%; growth at 10 µM (SF-268): 83%; growth at 10 µM (HL-60(TB)): 72.7% |
| O=C1c2ccccc2C(=O)c2c1cc(Sc1ccc(Cl)cc1)c1nsnc21 | 104% | 119% | 97.3% | 130% | 89% | 109% | 105% | 118% | 87% | 102% | 109% | 107% | 102% | 93% | 98.1% | 105% | 94.9% | 102% | 88.6% | > 15 µM | growth at 10 µM (PC-3): 86.9%; growth at 10 µM (SK-OV-3): 109%; growth at 10 µM (U-251): 104%; growth at 10 µM (A549): 104%; growth at 10 µM (RPMI-8226): 90.2%; growth at 10 µM (SF-268): 105%; growth at 10 µM (HL-60(TB)): 87.3% |
| O=C1c2ccccc2C(=O)c2c1cc(SCc1ccccc1)c1nsnc21 | 101% | 25.3% | 91.6% | 95% | -13.4% | 92.6% | 94.3% | 68.1% | 66.1% | 103% | -3.95% | -48.3% | 62.3% | 88.6% | 54.7% | 86.5% | 10.5% | 83.7% | 6.01% | 6.35 µM | growth at 10 µM (PC-3): 38.4%; growth at 10 µM (SK-OV-3): 80.3%; growth at 10 µM (U-251): 30.5%; growth at 10 µM (A549): 102%; growth at 10 µM (RPMI-8226): 43.2%; growth at 10 µM (SF-268): 56%; growth at 10 µM (HL-60(TB)): 70.3% |
